Source: PubChem
In the library only some 1.6% were active in any assay of this set; here they are far more common.
NR2E3 ag-1 = activates human NR2E3 receptor. Q9Y5X4. CHO-S Gal4-NCOR/VP16-NR2E3 two-hybrid, luciferase. inhibition of corepressor binding, % at 3.98 µM. actives 0.35% (n = 360,000). AID 602229;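 active = inhibition above the mean of all tested compounds plus 3 SD, cut at about 70% in these data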;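 note: higher means lower luciferase signal from less NR2E3 corepressor binding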
PKA-R2B activ = activators of human PKA-R2B complex; P22694+P31323; PKA-R2B holoenzyme dissociation, Cy5-IP20 fluorescence polarization; R2B truncated from residue 108, S112A mutant; 0% DMSO only, 100% 113 µM cGMP; activation, % at 11.4 µM; actives 0.079% (n = 340,000); AID 504700;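 active = activation above a cutoff set at the mean over all compounds plus 3 SD, cut at about 18% in these data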;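 note: higher means more holoenzyme dissociation and a rise in polarization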
NR1D1 modulator = Rev-erb alpha (human) modulation | Rev-erbα–FITC-DNA binding, fluorescence polarization, 90 min | activity, % at 10 µM | actives 0.79% (n = 370,000) | AID 1259318;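 active = activity above about 14%, limit read from the data; passing the limit was not always enough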
NR2E3 ag-2 = agonists of human nuclear receptor NR2E3 | Q9Y5X4 | GST-NR2E3/biotin-RetCOR TR-FRET, 1536-well | inhibition of corepressor binding, % at 4.78 µM | actives 0.12% (n = 320,000);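 active = percent inhibition above the cutoff of mean plus 3 SD of all tested compounds, set per screening campaign, cut at about 20% in these data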
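Test system – NR2E3–RetCOR corepressor complex · Quantity – NR2E3 fusion 1.35 nM · Buffer or medium – Tris pH 7.5 · Incubation – Compound–protein incubation for 5 h at 4 °C · Technique – TR-FRET, Eu(K)-anti-GST donor, streptavidin-D2 acceptor, ex 340, em 617/671 nm · Evaluation – percent inhibition of 671/617 nm emission ratio versus biotin and DMSO controls · Plate – 1536-well format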
PKA-R1A act = activates the PKA-R1A holoenzyme complex. P00514+P68181. PKA-R1A dissociation, Cy5-IP20 fluorescence polarization; scaled: DMSO 0%, 113 µM cGMP 100%. activation, % at 11.4 µM. actives 0.083% (n = 340,000);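 active = percent activation above the mean of all tested compounds plus 3 SD, cut at about 19% in these data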;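 note: higher means more PKAc released from R1A so a rise in polarization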
PG9 Ab binder = small molecules binding HIV-1 gp120 antibody PG9 | TR-FRET gp120-PG9 antibody binding | inhibition, % at 6.7 µM | actives 0.43% (n = 360,000); in the data active = inhibition above about 8.5%
NR2E3 ag confirm-1 = NR2E3 (human) agonism, confirmation. cell-free NR2E3 corepressor release, TR-FRET, 5 h. activation (reported as inhibition), % at 3.98 µM. shares compounds with NR2E3 ag-2. actives 39% (n = 360); in the data active = activation above about 20%
PPARg-NCOR2 ag = counter-screen for NR2E3 agonists: human PPARgamma-NCOR2 interaction agonists. shares compounds with NR2E3 ag-2. TR-FRET PPARg-NCOR2 coregulator interaction, biochemical. inhibition, % at 3.98 µM. actives 45% (n = 360). AID 504787; in the data active = inhibition above about 20%
Target sequence (P37231 whole entry, looked up): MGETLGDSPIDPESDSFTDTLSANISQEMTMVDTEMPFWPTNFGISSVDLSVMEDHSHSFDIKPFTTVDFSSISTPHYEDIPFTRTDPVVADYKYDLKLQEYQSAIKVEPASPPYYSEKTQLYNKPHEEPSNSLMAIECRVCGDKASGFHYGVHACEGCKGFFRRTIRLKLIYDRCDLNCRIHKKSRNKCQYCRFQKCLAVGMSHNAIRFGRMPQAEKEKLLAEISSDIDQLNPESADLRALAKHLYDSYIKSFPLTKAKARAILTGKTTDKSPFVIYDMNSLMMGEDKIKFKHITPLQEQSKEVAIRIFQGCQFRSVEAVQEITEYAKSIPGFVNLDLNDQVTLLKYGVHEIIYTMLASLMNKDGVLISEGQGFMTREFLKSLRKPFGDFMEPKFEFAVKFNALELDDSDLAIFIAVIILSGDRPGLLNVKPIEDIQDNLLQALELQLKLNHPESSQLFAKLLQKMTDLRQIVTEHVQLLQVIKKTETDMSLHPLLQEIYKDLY
Target sequence (Q9Y618 whole entry, looked up): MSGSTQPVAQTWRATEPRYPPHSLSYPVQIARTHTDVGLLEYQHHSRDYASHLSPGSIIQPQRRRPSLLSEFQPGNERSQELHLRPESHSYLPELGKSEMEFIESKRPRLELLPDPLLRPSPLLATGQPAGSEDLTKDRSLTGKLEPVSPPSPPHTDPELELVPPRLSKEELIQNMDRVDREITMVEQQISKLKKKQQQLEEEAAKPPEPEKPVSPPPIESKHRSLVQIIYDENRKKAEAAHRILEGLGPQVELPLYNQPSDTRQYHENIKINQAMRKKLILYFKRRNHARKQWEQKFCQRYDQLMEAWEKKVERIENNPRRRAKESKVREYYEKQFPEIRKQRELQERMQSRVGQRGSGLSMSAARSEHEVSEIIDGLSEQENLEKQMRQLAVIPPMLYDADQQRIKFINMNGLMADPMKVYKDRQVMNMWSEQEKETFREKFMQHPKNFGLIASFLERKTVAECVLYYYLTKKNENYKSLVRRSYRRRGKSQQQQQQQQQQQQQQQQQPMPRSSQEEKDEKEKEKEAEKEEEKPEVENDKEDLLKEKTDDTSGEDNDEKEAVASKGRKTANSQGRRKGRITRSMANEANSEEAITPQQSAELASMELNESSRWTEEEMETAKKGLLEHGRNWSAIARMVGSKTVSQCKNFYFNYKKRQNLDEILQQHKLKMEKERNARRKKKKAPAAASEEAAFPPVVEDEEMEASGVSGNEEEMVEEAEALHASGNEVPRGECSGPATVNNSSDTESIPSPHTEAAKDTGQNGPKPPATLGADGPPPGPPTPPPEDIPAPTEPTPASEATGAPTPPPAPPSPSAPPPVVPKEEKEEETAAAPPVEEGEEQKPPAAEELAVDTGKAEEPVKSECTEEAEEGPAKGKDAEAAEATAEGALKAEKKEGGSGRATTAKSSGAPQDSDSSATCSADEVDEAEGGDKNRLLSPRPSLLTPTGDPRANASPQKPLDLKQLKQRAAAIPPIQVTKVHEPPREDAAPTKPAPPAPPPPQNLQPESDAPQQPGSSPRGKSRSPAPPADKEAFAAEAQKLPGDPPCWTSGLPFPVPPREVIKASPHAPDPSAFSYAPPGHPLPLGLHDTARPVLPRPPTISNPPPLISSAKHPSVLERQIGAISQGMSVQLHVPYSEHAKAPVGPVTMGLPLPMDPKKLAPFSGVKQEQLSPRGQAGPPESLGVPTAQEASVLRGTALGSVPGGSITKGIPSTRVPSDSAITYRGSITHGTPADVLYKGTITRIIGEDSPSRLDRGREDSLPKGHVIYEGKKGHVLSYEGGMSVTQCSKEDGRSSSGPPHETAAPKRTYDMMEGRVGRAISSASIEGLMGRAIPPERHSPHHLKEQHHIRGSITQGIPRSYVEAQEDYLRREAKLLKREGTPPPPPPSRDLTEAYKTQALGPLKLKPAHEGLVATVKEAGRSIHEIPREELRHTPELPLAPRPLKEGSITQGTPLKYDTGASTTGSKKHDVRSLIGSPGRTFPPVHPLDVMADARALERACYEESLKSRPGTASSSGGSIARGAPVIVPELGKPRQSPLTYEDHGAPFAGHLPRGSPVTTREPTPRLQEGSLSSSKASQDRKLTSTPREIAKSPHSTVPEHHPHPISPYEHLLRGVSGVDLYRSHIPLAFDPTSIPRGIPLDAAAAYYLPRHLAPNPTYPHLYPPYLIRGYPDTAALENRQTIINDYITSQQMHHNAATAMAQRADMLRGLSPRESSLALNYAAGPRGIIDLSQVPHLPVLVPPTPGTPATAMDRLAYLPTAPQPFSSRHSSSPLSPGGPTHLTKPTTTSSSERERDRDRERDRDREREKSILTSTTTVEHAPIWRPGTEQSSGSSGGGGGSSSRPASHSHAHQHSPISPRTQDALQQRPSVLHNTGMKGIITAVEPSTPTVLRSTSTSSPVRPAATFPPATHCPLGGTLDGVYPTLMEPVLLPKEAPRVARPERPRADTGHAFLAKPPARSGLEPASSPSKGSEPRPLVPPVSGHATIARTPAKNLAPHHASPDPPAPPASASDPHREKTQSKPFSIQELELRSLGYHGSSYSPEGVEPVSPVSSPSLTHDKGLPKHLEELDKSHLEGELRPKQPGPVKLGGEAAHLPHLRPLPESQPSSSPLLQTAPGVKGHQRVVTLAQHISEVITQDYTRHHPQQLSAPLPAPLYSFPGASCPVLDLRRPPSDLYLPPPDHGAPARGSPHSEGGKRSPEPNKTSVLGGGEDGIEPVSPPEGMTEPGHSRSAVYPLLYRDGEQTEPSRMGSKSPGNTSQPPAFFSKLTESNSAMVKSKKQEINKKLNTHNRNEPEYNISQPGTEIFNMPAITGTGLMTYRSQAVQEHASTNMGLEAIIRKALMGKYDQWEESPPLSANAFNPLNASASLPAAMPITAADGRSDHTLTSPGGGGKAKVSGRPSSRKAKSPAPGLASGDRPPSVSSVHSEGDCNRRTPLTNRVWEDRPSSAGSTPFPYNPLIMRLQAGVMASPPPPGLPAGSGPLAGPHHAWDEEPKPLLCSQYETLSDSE
NR2E3 ag confirm-2 = confirmation of human NR2E3 agonists; shares compounds with NR2E3 ag-1; CHO-S mammalian two-hybrid NR2E3-NCOR, luciferase luminescence; inhibition, % at 3.98 µM; actives 51% (n = 2,300); AID 624378;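 active = average inhibition above a cutoff equal to the mean inhibition of all tested compounds plus one SD, cut at about 70% in these data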
VP16 counter = GAL4-VP16 reporter inhibition in NR2E3 agonist counterscreen; shares compounds with NR2E3 ag-1; CHO-S GAL4-VP16 luciferase reporter, luminescence; inhibition, % at 3.98 µM; actives 29% (n = 2,300); AID 624379;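 active = mean inhibition above a cutoff equal to the average over all tested compounds plus one standard deviation, cut at about 70% in these data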;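 note: luciferase from a UAS reporter driven by GAL4-VP16 transactivation; higher means less reporter light so more repression of VP16 activity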
PG9 binder conf = confirmation of small molecules binding HIV-1 gp120 antibody PG9; AID 651571; shares compounds with PG9 Ab binder; inhibition, % at 6.7 µM; actives 90% (n = 1,500); TR-FRET PG9 antibody binding, biochemical; in the data active = inhibition above about 9%
PGV04 Ab binding = counter-screen for PG9 binders: binding control antibody PGV04; shares compounds with PG9 Ab binder; TR-FRET PGV04 antibody-gp120 binding, biochemical; inhibition, % at 6.7 µM; actives 95% (n = 1,500); in the data active = inhibition above about 9.5%
PG9 bind DR = small molecules binding HIV-1 gp120 antibody PG9 | shares compounds with PG9 Ab binder | TR-FRET PG9 antibody-gp120 binding inhibition | IC50, µM | 95 tested, under 10 active | AID 651848; in the data active = IC50 below about 10 µM
PGV04 binding DR = binds control antibody PGV04 in PG9 counter-screen. IC50, µM. actives 20% (n = 95). TR-FRET binding to control antibody PGV04. AID 651937. shares compounds with PG9 Ab binder
PG126 binding DR = binds control antibody PG126 in PG9 counter-screen; shares compounds with PG9 Ab binder; TR-FRET binding to antibody PG126, counterscreen; IC50, µM; actives 20% (n = 95); AID 651939
Of the large screens only hits and unclear results are named; the others gave an inactive call (follow-up assays come after a bar, where shown). Cut-off read from the data, not from the text of the source, unless noted: active = IC50 below about 9 µM; inactive = the rest.

Cc1onc(-c2c(F)cccc2Cl)c1C(=O)Nc1nnc(C(F)(F)F)s1	NR2E3 ag-1 91.7, NR2E3 ag-2 22.9, PG9 Ab binder 24.4 | NR2E3 ag confirm-1 19.7 | PPARg-NCOR2 ag inactive | NR2E3 ag confirm-2 95.8 | VP16 counter 76.7 | PG9 binder conf 29.5 | PGV04 Ab binding 41.8
Cn1cc(Cl)c(-c2n[nH]c(=S)n2-c2ccccc2)n1	NR2E3 ag-2 26.9, PG9 Ab binder 16.1 | NR2E3 ag confirm-1 inactive | PPARg-NCOR2 ag inactive | PG9 binder conf 14.7 | PGV04 Ab binding 17.0
CC(C)C1Cc2ccccc2-c2[nH]c(=S)[nH]c(=O)c21 (configuration not stated)	NR2E3 ag-2 20.3, PG9 Ab binder 30.4 (no result: PKA-R2B activ, PKA-R1A act) | NR2E3 ag confirm-1 21.0 | PPARg-NCOR2 ag 26.2 | PG9 binder conf inactive | PGV04 Ab binding inactive
O=S1(=O)CC2c3ccccc3CN2CN1Cc1ccc(F)cc1 (configuration not stated)	none (no result: NR2E3 ag-1, PKA-R2B activ, NR2E3 ag-2, PKA-R1A act, PG9 Ab binder)
Cc1c(Cl)c(-c2n[nH]c(=S)n2-c2ccc(F)cc2)nn1C	NR2E3 ag-2 20.8, PG9 Ab binder 10.4 | NR2E3 ag confirm-1 inactive | PPARg-NCOR2 ag inactive | PG9 binder conf 11.9 | PGV04 Ab binding 10.8 | PG9 bind DR inactive | PGV04 binding DR inactive | PG126 binding DR inactive
CCOC(=O)c1ccc(N(CC(C)O)CC(C)O)cc1 (configuration not stated)	none (no result: NR2E3 ag-1, PKA-R2B activ, NR2E3 ag-2, PKA-R1A act, PG9 Ab binder)
CCCCN(C)c1c2c(nc3ncnn13)CCCC2	none (no result: NR2E3 ag-1, PKA-R2B activ, NR2E3 ag-2, PKA-R1A act, PG9 Ab binder)
CCc1c(C(=O)O)[nH]c2ccc(Br)cc12	NR2E3 ag-2 43.5, PG9 Ab binder 13.5 | NR2E3 ag confirm-1 40.7 | PPARg-NCOR2 ag 30.2 | PG9 binder conf 26.0 | PGV04 Ab binding 27.1
COCCN1CCN(C(=O)c2ccc3nc(Cc4ccc(OC)c(OC)c4)oc3c2)CC1	none | NR2E3 ag confirm-2 inactive | VP16 counter inactive
Cn1nc(C(=O)OCC(=O)Nc2cc(Cl)ccc2C#N)c2ccccc2c1=O	none
Cc1cc(Br)c2nc3c(c(C(=O)O)c2c1)CCCCC3	NR2E3 ag-2 48.0, PG9 Ab binder 74.5 | NR2E3 ag confirm-1 60.1 | PPARg-NCOR2 ag 60.5 | PG9 binder conf 73.8 | PGV04 Ab binding 88.3
COc1ccc(Cl)cc1NC(=O)CSc1nc2sccc2c(=O)[nH]1	none
CC(=NNC(=O)CSc1nnc(-c2ccc(C(C)(C)C)cc2)n1-c1ccccc1)c1cccc2ccccc12	none (no result: NR2E3 ag-1, PKA-R2B activ, NR2E3 ag-2, PKA-R1A act, PG9 Ab binder)
CCCn1c(C)cc(C(=O)CN2C(=O)c3ccccc3S2(=O)=O)c1C	none (no result: NR2E3 ag-2) | NR2E3 ag confirm-2 inactive | VP16 counter inactive
C=CS(=O)(=O)N(Cc1nnn(Cc2ccccc2)c1Br)[C@@H](CC(C)C)C(=O)OC	none (no result: NR2E3 ag-1, PKA-R2B activ, NR2E3 ag-2, PKA-R1A act, PG9 Ab binder)
